Measured values reported in ChEMBL document CHEMBL3244139, “Antiarrhythmic activity of p-hydroxy-N-(2-diethylaminoethyl) benzamide (the p-hydroxy isostere of procainamide) in dogs and mice” (J Med Chem, 1977).
Calls of active or inactive are those of the source. The rule behind the calls is not given here.

How the values were obtained:
[1] = system: Mus musculus; test: Antiarrhythmic activity in ip dosed ICR mouse assessed as protection against chloroform-induced ventricular fibrillation; type: functional; settings: Heart
Summary of the method: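 Male ICR mice, 28-35 days, mean 25 g, given drug ip, then after 10 min exposed to chloroform in a jar until breathing stopped. Protection meant no intermittent or continuous ventricular fibrillation at any point. Eight mice per dosage interval.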

[2] = system: Mus musculus; test: Antiarrhythmic activity in ICR mouse assessed as protection against chloroform-induced ventricular fibrillation at 233 to 240 mg/kg, ip; type: functional; settings: Heart
Summary of the method: (§1)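 ICR male mice, 28-35 days old, average weight 25 g, dosed ip. After 10 min they were placed in a chloroform jar and anesthetized. A mouse counted as protected if no intermittent or continuous ventricular fibrillation appeared before breathing ceased. Definite fibrillation counted as unprotected even if it later changed rhythm. Eight mice per dose.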

[3] = system: Mus musculus; test: Antiarrhythmic activity in ICR mouse assessed as protection against chloroform-induced ventricular fibrillation at 100 mg/kg, ip; type: functional, organism-based; parameters: dose 100 mg/kg; settings: Heart; summary of the method: as §1
[4] = Antiarrhythmic activity in mongrel dog Purkinje fiber assessed as 50% repolarization time at 5 ug/ml by Single Cell Potentials/electrophysiological technique (reference value: 200 +/- 6 ms); type: functional, Canis lupus familiaris
[5] = Antiarrhythmic activity in mongrel dog Purkinje fiber assessed as 50% repolarization time at 20 ug/ml by Single Cell Potentials/electrophysiological technique (reference value: 236 +/- 9 ms); type: functional, Canis lupus familiaris
[6] = Antiarrhythmic activity in mongrel dog Purkinje fiber assessed as maximum diastolic potential at 20 ug/ml (reference value: -93 +/- 2 mV) by Single Cell Potentials/electrophysiological technique; type: functional, Canis lupus familiaris
[7] = system: Canis familiaris; test: Antiarrhythmic activity in aconitine-induced mongrel dog arrhythmic model assessed as atrial rate measured at end of infusion at 59 +/- 25 mg/kg, iv; type: functional, Canis lupus familiaris, Heart
[8] = Toxicity in ip dosed ICR mouse assessed as acute mortality; type: organism-based; settings: in vivo
Summary of the method: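 Male ICR mice, 28-35 days old (av wt 26 g), in groups of ten per dose level, given drug ip. Deaths recorded at 10, 15, 30, 60, 120 and 210 min after injection to set acute mortality.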

[9] = Antiarrhythmic activity in mongrel dog Purkinje fiber assessed as spontaneous intrinsic rate at 5 ug/ml by Single Cell Potentials/electrophysiological technique (reference value: 19 +/- 4 BPM); type: functional, Canis lupus familiaris
[10] = system: Canis familiaris; test: Antiarrhythmic activity in aconitine-induced mongrel dog arrhythmic model assessed as atrial rate at 59 +/- 25 mg/kg, iv after 16 +/- 10 mins from end of infusion; type: functional, Canis lupus familiaris, Heart
[11] = Antiarrhythmic activity in mongrel dog Purkinje fiber assessed as action potential at 5 ug/ml (reference value: 127 +/- 2 mV) by Single Cell Potentials/electrophysiological technique; type: functional, Canis lupus familiaris
[12] = Antiarrhythmic activity in mongrel dog Purkinje fiber assessed as spontaneous intrinsic rate at 20 ug/ml by Single Cell Potentials/electrophysiological technique (reference value: 22 +/- 5 BPM); type: functional, Canis lupus familiaris
[13] = Antiarrhythmic activity in mongrel dog Purkinje fiber assessed as action potential at 20 ug/ml (reference value: 128 +/- 3 mV) by Single Cell Potentials/electrophysiological technique; type: functional, Canis lupus familiaris
[14] = system: Plasma; test: Plasma concentration in mongrel dog at 59 +/- 25 mg/kg, iv; type: ADME, organism-based, Canis lupus familiaris; parameters: route intravenous; settings: in vivo
Summary of the method: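 Plasma withdrawn from each aconitine-treated dog when iv infusion was discontinued; drug measured by TLC densitometry.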

[15] = system: Canis familiaris; test: Antiarrhythmic activity in aconitine-induced mongrel dog arrhythmic model assessed as decrease in ventricular rate measured at end of infusion at 59 +/- 25 mg/kg, iv (reference value: 205 +/- 65 BPM); type: functional, Canis lupus familiaris, Heart
[16] = Antiarrhythmic activity in mongrel dog Purkinje fiber assessed as rate of phase 0 depolarization (dV/dt) at 5 ug/ml by Single Cell Potentials/electrophysiological technique (reference value: 439 +/- 47 V/s); type: functional, Canis lupus familiaris
[17] = system: Canis familiaris; test: Antiarrhythmic activity in aconitine-induced mongrel dog arrhythmic model assessed as decrease in ventricular rate at 59 +/- 25 mg/kg, iv after 16 +/- 10 mins from end of infusion (reference value: 205 +/- 65 BPM); type: functional, Canis lupus familiaris, Heart
[18] = Antiarrhythmic activity in mongrel dog Purkinje fiber assessed as 90% repolarization time at 5 ug/ml by Single Cell Potentials/electrophysiological technique (reference value: 282 +/- 8 ms); type: functional, Canis lupus familiaris
[19] = Therapeutic index, ratio of LD50 for ICR mouse assessed as acute mortality to ED50 for protection against chloroform-induced ventricular fibrillation in ICR mouse; type: organism-based, Cardiac ventricle; settings: in vivo, read-out: Ratio LD50/ED50
Summary of the method: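 Male ICR mice, 28-35 days old, dosed ip. For ED50, 8 mice per dose went into a chloroform jar 10 min after dosing and were kept there until breathing stopped; mice with no intermittent or continuous ventricular fibrillation counted as protected. ED50 was derived by Litchfield-Wilcoxon. LD50 came from acute mortality in 10 mice per dose. Index reported as LD50/ED50.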

[20] = Antiarrhythmic activity in mongrel dog Purkinje fiber assessed as 90% repolarization time at 20 ug/ml by Single Cell Potentials/electrophysiological technique (reference value: 302 +/- 12 ms); type: functional, Canis lupus familiaris
[21] = Antiarrhythmic activity in mongrel dog Purkinje fiber assessed as maximum diastolic potential at 5 ug/ml (reference value: -93 +/- 2 mV) by Single Cell Potentials/electrophysiological technique; type: functional, Canis lupus familiaris
[22] = system: Plasma; test: Drug metabolism in mongrel dog assessed as p-hydroxy-N-(2-diethylaminoethyl)benzamide level in plasma; type: ADME, cell-free, Canis lupus familiaris
Summary of the method: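 Dog plasma sampled when infusion ended. Extracted with NaCl and internal standard and run on TLC (benzene/28% ammonia/acetone/dioxane 5:8:80:5). Quantified by reflectance densitometry, 260-nm illumination, as fluorescence quenching. Peak areas read against standard curves, linear over 0.1-0.8 µg per plate.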

[23] = system: Canis familiaris; test: Antiarrhythmic activity in aconitine-induced mongrel dog arrhythmic model assessed as mean arterial blood pressure measured at end of infusion at 59 +/- 25 mg/kg, iv (reference value: 70 +/- 8 mmHg); type: functional, Canis lupus familiaris, Artery
[24] = Antiarrhythmic activity in mongrel dog Purkinje fiber assessed as rate of phase 0 depolarization (dV/dt) at 20 ug/ml by Single Cell Potentials/electrophysiological technique (reference value: 478 +/- 67 V/s); type: functional, Canis lupus familiaris

Q: Which ED50 [1] does the source give for CCN(CC)CCNC(=O)c1ccc(NC(C)=O)cc1.Cl [ACECAINIDE HYDROCHLORIDE] here?
A: 110 mg/kg

Q: With CCN(CC)CCNC(=O)c1ccccc1 as the molecule, how does the Activity [2] read?
A: inactive

Q: What about the Activity [3] of the same molecule?
A: inactive

Q: For CCN(CC)CCNC(=O)c1ccc(O)cc1.Cl, which ED50 [1] is on record?
A: 157 mg/kg

Q: And the Time [4]?
A: 250 ms

Q: What about the Time [5] of the same molecule?
A: 280 ms

Q: What about the Activity [6] of the same molecule?
A: -94 mV

Q: What about the Activity [7] of the same molecule?
A: 210 bpm

Q: And the LD50 [8]?
A: 335 mg/kg

Q: And the Activity [9]?
A: 20 bpm

Q: And the Activity [10]?
A: 278 bpm

Q: What about the Activity [11] of the same molecule?
A: 127 mV

Q: And the Activity [12]?
A: 16 bpm

Q: What about the Activity [13] of the same molecule?
A: 126 mV

Q: What about the Cp [14] of the same molecule?
A: 137 µg/mL

Q: And the Activity [15]?
A: 197 bpm

Q: And the Activity [16]?
A: 396 V/s

Q: What about the Activity [17] of the same molecule?
A: 160 bpm

Q: What about the Time [18] of the same molecule?
A: 344 ms

Q: What about the selectivity ratio [19] of the same molecule?
A: 2.1

Q: What about the Time [20] of the same molecule?
A: 381 ms

Q: What about the Activity [21] of the same molecule?
A: -95 mV

Q: And the Drug metabolism [22]?
A: 97 µg/mL

Q: And the Activity [23]?
A: 64 mmHg

Q: What about the Activity [24] of the same molecule?
A: 423 V/s
